In data set [1] the test system is HT-29. As to the kind of experiment: Cytostatic activity against human HT-29 cells compound incubated for 6 hrs followed by compound wash out measured after 72 hrs by MTT assay. The class given is functional, cell-based. In a few lines: (§1)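 Cells plated at 5×10^3 per well and grown 24 h. Exposed 6 h to compound in serum-free RPMI-1640 (2.6×10^-4–10^2 µM, six parallels per concentration), washed twice, then cultured 72 h in serum-containing medium. MTT added at 367 µg/mL final for 3.5 h; crystals dissolved in DMSO; OD540 minus OD620 read. Cytostasis% = [1−(OD_treated/OD_control)]×100; IC50 taken from a sigmoidal fit. Three independent experiments, averaged.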

Data set [2] has as its target T1, Gonadotropin-releasing hormone receptor (Homo sapiens, UniProt P30968).
T1 sequence (P30968 whole entry): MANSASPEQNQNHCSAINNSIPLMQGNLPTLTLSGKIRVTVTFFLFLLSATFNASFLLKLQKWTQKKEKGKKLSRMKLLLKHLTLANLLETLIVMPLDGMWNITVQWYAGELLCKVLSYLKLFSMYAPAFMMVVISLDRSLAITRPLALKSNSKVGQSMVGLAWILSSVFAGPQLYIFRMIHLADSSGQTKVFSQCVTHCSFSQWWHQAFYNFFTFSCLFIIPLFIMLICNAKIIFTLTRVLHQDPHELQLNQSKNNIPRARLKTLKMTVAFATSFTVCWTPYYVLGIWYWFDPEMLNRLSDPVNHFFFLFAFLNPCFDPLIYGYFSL
As to the kind of experiment: Displacement of [125I][D-Trp6]GnRH1 from GnRH receptor expressed in human pituitary membrane by gamma counting. It is filed as cell membranes. In a few lines: (§2)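 Membranes came from autopsy anterior pituitary or a surgical prostate cancer specimen, homogenized in 50 mM Tris-HCl pH 7.4 with protease inhibitors and ultracentrifuged. 50–160 µg protein was incubated with 60-80,000 cpm [125I][D-Trp6]GnRH-I and competitor (10^-12–10^-6 M). Bound ligand was pelleted through ice-cold 1.5% BSA buffer and gamma-counted. IC50 (50% inhibition of specific binding) came from curve fitting; mean ± SE of 2–3 experiments, duplicate or triplicate.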
(Loss of bound radioactivity is the signal in a displacement assay; it reports binding, not function.)

The test system of data set [3] is MCF7. The data set can be described thus: Cytostatic activity against human MCF7 cells compound incubated for 6 hrs followed by compound wash out measured after 72 hrs by MTT assay. It is filed as functional, cell-based. The method, boiled down:
as §1

The test system of data set [4] is HT-29. As to the kind of experiment: Cellular uptake in human HT-29 cells after 6 hrs by flow cytometer. The class given is ADME, cell-based. Particulars: ht-29, 6 h; call rule not given here. In a few lines:
(§3)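 Cells plated at 1 x 10^5 per well, grown 24 h at 37°C, then exposed to conjugate in serum-free medium (0.16–100 µM) for 6 h at 37°C. Cells detached with trypsin/EDTA, resuspended in FCS-free medium and analysed by flow cytometry. Read-out is the percentage of daunorubicin-positive living cells. Duplicate samples at each concentration; each experiment repeated twice.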
A general note: In flow cytometry, cells or beads pass a laser one at a time.

The target in data set [5] is T1, Gonadotropin-releasing hormone receptor. The data set can be described thus: Displacement of [125I][D-Trp6]GnRH1 from GnRH receptor expressed in human prostate cancer membrane by gamma counting. The class given is cell membranes, Prostate gland. The method, boiled down: as §2
Data set [6] has as its system MCF7. The data set can be described thus: Cellular uptake in human MCF7 cells after 6 hrs by flow cytometer. It is filed as ADME, cell-based. Conditions: mcf7, 6 h. The method, boiled down: as §3
The nature of data set [7]: Drug metabolism in rat liver lysosomal homogenate after 24 hrs by LC-MS analysis. Particulars: tissue homogenate. It is filed as ADME, tissue-based. In a few lines:
(§4)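 Conjugate at 0.1 µg/µL in 0.2 M NaOAc pH 5.0, mixed 1:1 (w/w) with rat liver lysosomal homogenate (protein 17.4 µg/µL by BCA). Incubated at 37°C; aliquots taken at 5 min and 1, 2, 4, 6, 8 and 24 h. Fragments identified by ESI ion-trap LC-MS on a C18 column with a formic acid/acetonitrile gradient, positive mode, m/z 100–2500.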

A further data set concerns Serum. The data set can be described thus: Metabolic stability […] assessed as alpha-chymotrypsin-mediated compound degradation after 24 hrs by LC-MS analysis. The class given is ADME, cell-free. In a few lines: (§5)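 Digestion with α-chymotrypsin at an enzyme:substrate ratio of 1:50 (w/w) in 100 mM Tris-HCl/10 mM CaCl₂, pH 7.8, at 25°C. Aliquots taken at 5 min and 1, 2, 4, 6, 8 and 24 h, quenched with acetic acid, and analysed by LC-MS for intact conjugate and cleavage fragments.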

A short description of data set [8]: Chemical stability of the compound in serum-free DMEM cell culture media after 6 hrs by RP-HPLC analysis. The class given is physicochemical. In a few lines:
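Conjugate dissolved in water (20% of final volume), then diluted with serum-free DMEM to a final 0.5 mg/mL. Incubated at 37°C for 6 h with hourly sampling. Monitored by analytical RP-HPLC on a C18 or CN column, gradient of 0.1% TFA water/MeCN, detection at 220 nm.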

The nature of data set [9]: Metabolic stability […] assessed as alpha-chymotrypsin-mediated compound degradation after 6 hrs by LC-MS analysis. It is filed as ADME, cell-free. Conditions: read-out: Drug degradation. In a few lines:
as §5

The nature of data set [10]: Drug metabolism in rat liver lysosomal homogenate after 2 hrs by LC-MS analysis. Particulars: tissue homogenate. The class given is ADME, tissue-based. In a few lines: as §4
Data set [11] is described as follows: Metabolic stability […] assessed as alpha-chymotrypsin-mediated compound degradation after 8 hrs by LC-MS analysis. It is filed as ADME, cell-free. Conditions: read-out: Drug degradation. The method, boiled down: as §5
Data set [12] in a line: Octanol-water partition coefficient, log P of the compound by shake flask method. The class given is physicochemical. The method, boiled down: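 Shake-flask octanol/water partitioning with RP-HPLC quantitation. P calculated as the ratio of octanol to water HPLC peak areas, then converted to logP.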
In data set [13] the test system is MCF7. As to the kind of experiment: Cellular uptake in human MCF7 cells at 4 uM after 6 hrs by flow cytometer. The class given is ADME, cell-based. Particulars: mcf7, 6 h. The method, boiled down:
as §3

pIC50: −log10 of the molar value.

As usually defined, the pIC50 is the negative decadic logarithm of the IC50, by convention in mol/L. Read a low pIC50 as a large IC50. Take `COc1cccc2c1C(=O)c1c(O)c3c(c(O)c1C2=O)C[C@@](O)(/C(C)=N/OCC(=O)NCCCC[C@@H](NC(=O)[C@H](Cc1ccc(O)cc1)NC(=O)[C@H](CO)NC(=O)[C@H](Cc1c[nH]c2ccccc12)NC(=O)[C@H](Cc1cnc[nH]1)NC(=O)[C@@H]1CCC(=O)N1)C(=O)N[C@@H](CC(C)C)C(=O)N[C@@H](CCCNC(=N)N)C(=O)N1CCC[C@H]1C(=O)NCC(N)=O)C[C@@H]3O[C@H]1C[C@H](N)[C@H](O)[C@H](C)O1`: the negative logarithm of the IC50 (pIC50) in the data set with HT-29 [1] is 4.69; in data set [2], 8.79; with MCF7 [3], 5.39; in [5], 7.78. Also, the Drug uptake entry in the data set on HT-29 [4] and in the data set on MCF7 [6] was “Dose-dependent effect” throughout.

On to `CCC(=O)NCCCC[C@H](NC(=O)[C@H](Cc1c[nH]c2ccccc12)NC(=O)[C@H](Cc1cnc[nH]1)NC(=O)[C@@H]1CCC(=O)N1)C(=O)N[C@@H](Cc1cnc[nH]1)C(=O)N[C@@H](CC(=O)O)C(=O)N[C@@H](Cc1c[nH]c2ccccc12)C(=O)N[C@@H](CCCCNC(=O)CO/N=C(\C)[C@]1(O)Cc2c(O)c3c(c(O)c2[C@@H](O[C@H]2C[C@H](N)[C@H](O)[C@H](C)O2)C1)C(=O)c1c(OC)cccc1C3=O)C(=O)N1CCC[C@H]1C(=O)NCC(N)=O`, for which the figures for the pIC50 in the data set on HT-29 [1] and with MCF7 [3] were 4.76 and 5.44, respectively. The Drug metabolism entry in data set [7] and in data set [10] was “Active” in each case. Moreover, the Stability result in the data set on Serum was “Unstable”; in [8] it was “Stable”. Besides, the Drug uptake result in the data set on HT-29 [4] and in the data set with MCF7 [6] was “Dose-dependent effect” throughout. For the same compound, in [9], the metabolised at 6 h is 45%.

Regarding `C/C=C/C(=O)NCCCC[C@H](NC(=O)[C@H](Cc1c[nH]c2ccccc12)NC(=O)[C@H](Cc1cnc[nH]1)NC(=O)[C@@H]1CCC(=O)N1)C(=O)N[C@@H](Cc1cnc[nH]1)C(=O)N[C@@H](CC(=O)O)C(=O)N[C@@H](Cc1c[nH]c2ccccc12)C(=O)N[C@@H](CCCCNC(=O)CO/N=C(\C)[C@]1(O)Cc2c(O)c3c(c(O)c2[C@@H](O[C@H]2C[C@H](N)[C@H](O)[C@H](C)O2)C1)C(=O)c1c(OC)cccc1C3=O)C(=O)N1CCC[C@H]1C(=O)NCC(N)=O`, the pIC50 in the data set on HT-29 [1] was 4.87; in the data set on MCF7 [3], 5.80. Moreover, the Drug metabolism result in data set [7] and in data set [10] was “Active” throughout. For the same compound, the results for the Stability entry (in the data set with Serum; in [8]) were “Unstable” and “Stable”, respectively. Further, the Drug uptake entry in the data set on HT-29 [4] and in the data set on MCF7 [6] was “Dose-dependent effect” in each case. Moreover, the metabolised at 6 h in data set [9] was 50%.

For `COc1cccc2c1C(=O)c1c(O)c3c(c(O)c1C2=O)C[C@@](O)(/C(C)=N/OCC(=O)NCCCC[C@H](NC(=O)[C@H](Cc1c[nH]c2ccccc12)NC(=O)[C@H](CC(=O)O)NC(=O)[C@H](Cc1cnc[nH]1)NC(=O)[C@H](CCCCNC(=O)CC(C)C)NC(=O)[C@H](Cc1c[nH]c2ccccc12)NC(=O)[C@H](Cc1cnc[nH]1)NC(=O)[C@@H]1CCC(=O)N1)C(=O)N1CCC[C@H]1C(=O)NCC(N)=O)C[C@@H]3O[C@H]1C[C@H](N)[C@H](O)[C@H](C)O1`, the pIC50 was 4.79 in the data set on HT-29 [1] and 5.60 in the data set on MCF7 [3]. The Drug metabolism result in data set [7] and in data set [10] was “Active” in each case. The Stability result in the data set with Serum is on record as “Unstable”; in [8] it was “Stable”. For the same compound, the Drug uptake entry in the data set on HT-29 [4] and in the data set on MCF7 [6] was “Dose-dependent effect” throughout. In addition, in [9], the metabolised at 6 h was 34%. For the same compound, in data set [11], the metabolised at 8 h was 50%.

On to `CCCCCC(=O)NCCCC[C@H](NC(=O)[C@H](Cc1c[nH]c2ccccc12)NC(=O)[C@H](Cc1cnc[nH]1)NC(=O)[C@@H]1CCC(=O)N1)C(=O)N[C@@H](Cc1cnc[nH]1)C(=O)N[C@@H](CC(=O)O)C(=O)N[C@@H](Cc1c[nH]c2ccccc12)C(=O)N[C@@H](CCCCNC(=O)CO/N=C(\C)[C@]1(O)Cc2c(O)c3c(c(O)c2[C@@H](O[C@H]2C[C@H](N)[C@H](O)[C@H](C)O2)C1)C(=O)c1c(OC)cccc1C3=O)C(=O)N1CCC[C@H]1C(=O)NCC(N)=O`, for which the values for the pIC50 with HT-29 [1] and in the data set with MCF7 [3] were 4.70 and 5.82, respectively. The Drug metabolism result in data set [7] and in data set [10] was “Active” in each case. The Drug degradation with Serum came out at 90%. Also, in data set [8], the Stability result was “Stable”. For the same compound, the Drug uptake result with HT-29 [4] and in the data set on MCF7 [6] was “Dose-dependent effect” each time. The metabolised at 6 h in data set [9] amounted to 30%.

As a reminder, the logP is a log measure of how a compound divides between an organic and an aqueous phase. Read a high logP as a more lipophilic compound. For `CCCCCCCCCCCCCC(=O)NCCCC[C@H](NC(=O)[C@H](Cc1c[nH]c2ccccc12)NC(=O)[C@H](Cc1cnc[nH]1)NC(=O)[C@@H]1CCC(=O)N1)C(=O)N[C@@H](Cc1cnc[nH]1)C(=O)N[C@@H](CC(=O)O)C(=O)N[C@@H](Cc1c[nH]c2ccccc12)C(=O)N[C@@H](CCCCNC(=O)CO/N=C(\C)[C@]1(O)Cc2c(O)c3c(c(O)c2[C@@H](O[C@H]2C[C@H](N)[C@H](O)[C@H](C)O2)C1)C(=O)c1c(OC)cccc1C3=O)C(=O)N1CCC[C@H]1C(=O)NCC(N)=O`, the pIC50 is 4.43 in the data set with HT-29 [1] and 5.17 in the data set with MCF7 [3]. Further, the Drug metabolism entry in data set [7] and in data set [10] was “Active” throughout. Moreover, the Stability result in data set [8] is listed as “Stable”. The Drug uptake entry was “Dose-dependent effect” in the data set on HT-29 [4], 41.3% with MCF7 [13] and “Dose-dependent effect” in the data set on MCF7 [6]. The same compound displayed a lipophilicity (logP) in [12] of -0.596.

In the case of `COc1cccc2c1C(=O)c1c(O)c3c(c(O)c1C2=O)C[C@@](O)(/C(C)=N/OCC(=O)NCCCC[C@H](NC(=O)[C@H](Cc1c[nH]c2ccccc12)NC(=O)[C@H](CC(=O)O)NC(=O)[C@H](Cc1cnc[nH]1)NC(=O)[C@H](CCCCN)NC(=O)[C@H](Cc1c[nH]c2ccccc12)NC(=O)[C@H](Cc1cnc[nH]1)NC(=O)[C@@H]1CCC(=O)N1)C(=O)N1CCC[C@H]1C(=O)NCC(N)=O)C[C@@H]3O[C@H]1C[C@H](N)[C@H](O)[C@H](C)O1`, the pIC50 is 5.09 with HT-29 [1] and 5.59 with MCF7 [3]. Also, the Drug uptake result in the data set with HT-29 [4] and with MCF7 [6] was “Dose-dependent effect” each time.

Source of the values: ChEMBL document CHEMBL2086240, “Enhanced cellular uptake and in vitro antitumor activity of short-chain fatty acid acylated daunorubicin-GnRH-III bioconjugates” (Eur J Med Chem, 2012).
